# Measurements collected from several papers.
# Compare with care: the assays were run in different laboratories.
SMILES,test system,setting,Cmax
C=CC(=O)N1CC2CC(n3nc(-c4ccc(C(=O)Nc5ccccn5)cc4)c4c(N)ncnc43)CC2C1 (stereo not drawn),"SCID mouse, plasma","oral, 5 mg/kg",429 ng/mL
CN1CCC[C@H](CN2c3ccccc3Sc3ccccc32)C1.O=C(O)CCC(=O)O,"mouse, plasma","oral, 64 mg/kg, single dose",1540 ng/mL
CCn1ncc2c(Nc3ccc(OC(F)(F)F)cc3)ncnc21,"male BALB/c mouse, plasma","oral, 20 mg/kg",263 ng/mL
CS(=O)(=O)CCNCc1ccc(-c2ccc3ncnc(Nc4ccc(OCc5cccc(F)c5)c(Cl)c4)c3c2)o1,"nude mouse, plasma","oral, 50 mg/kg, single dose",6470 ng/mL
NC1(C(=O)N[C@@H](CCO)c2ccc(Cl)cc2)CCN(c2ncnc3[nH]ccc23)CC1,"male Swiss mouse, plasma","intraperitoneal, 25 mg/kg, single dose",~8 µM
Cc1c2c(n(-c3ccc(F)cc3Cl)c1-c1ccc(OS(=O)(=O)CCC(F)(F)F)cc1)CCN(N1CCCCC1)C2=O,"mouse, plasma","oral, 6 µmol/kg, single dose",0.04 µM
COc1nc(-c2cc(C)c(N[C@@H](C)c3cc(F)cc(F)c3)nn2)ccc1-n1cnc(C)c1,"male CD-1 mouse, plasma","oral, 5 mg/kg, single dose",1180 ng/mL
CNC(=O)c1ccccc1Nc1cc(Nc2ccc(N3CCOCC3)cc2OC)ncc1C(F)(F)F,"BALB/c mouse, plasma","oral, 150 mg/kg",~14 µM
CSc1cc(Oc2ccnc3[nH]c(=O)cnc23)ccc1NC(=O)Nc1cc(C(C)(C)C)nn1-c1ccccc1,"BALB/c mouse, plasma","intravenous, 2 mg/kg",29.8 µM
Cc1nc(-c2cnc(NC(C)C)n(C)c2=O)ccc1Oc1ccnc(-c2cnn(C)c2)c1,"female mouse, plasma","oral, 15 mg/kg, single dose",9360 ng/mL
Cn1cnc2c(F)c(Nc3ccc(Br)cc3Cl)c(C(=O)NOCCO)cc21,"nude mouse, liver","oral, 10 mg/kg, single dose, tumour-bearing",1440 ng/g
COc1ccc(C(O)COc2ccc(-c3csc(-c4ccc(OCC(O)c5ccc(OC)c(OC)c5)cc4)n3)cc2)cc1OC (stereo not drawn),"C57BL/6 mouse, plasma","oral, 10 mg/kg",1760 ng/mL
O=S(=O)(c1ccc(-c2ccc3nccc(Nc4ccncn4)c3c2)cc1)N1CCOCC1,"female BALB/c mouse, plasma","intraperitoneal, 10 mg/kg",4460 ng/mL
CC(C)(C)c1ccc(O)c(CN(Cc2cc(C(C)(C)C)ccc2O)C2CCC(NC(N)=O)CC2)c1 (stereo not drawn),"male C57BL/6 mouse, brain","intraperitoneal, 10 mg/kg, single dose",1070 ng/g
CCc1cc(C(=O)NC)c2nccc(N3CCc4c(cc(Cn5ccnc5)cc4-c4cn(C)nc4C(F)(F)F)C3=O)c2c1,"male CD-1 mouse, plasma","oral, 150 mg/kg",131000 ng/mL
CC(=O)O[C@H]1C(=O)[C@@]2(C)[C@H]([C@H](OC(=O)c3ccccc3)[C@]3(O)C[C@H](OC(=O)[C@H](O)[C@@H](NC(=O)c4ccccc4)c4ccccc4)C(C)=C1C3(C)C)[C@]1(OC(C)=O)CO[C@@H]1C[C@@H]2O,"SCID mouse, tumour","intraperitoneal, 10 mg/kg, single dose, tumour-bearing",3700 ng/g
CC1(C)CC[C@]2(C(=O)O)CC[C@]3(C)C(=CC[C@@H]4[C@@]5(C)C[C@@H](O)[C@H](OC(=O)/C=C/c6ccc(O)cc6)C(C)(C)[C@@H]5CC[C@]43C)[C@@H]2C1 (relative stereo),"mouse, brain","intraperitoneal, 85 µmol/kg, single dose",1.75 µM
OC[C@H]1O[C@@H](c2ccc(Cl)c(Cc3ccc(O[C@H]4CCOC4)cc3)c2)[C@H](O)[C@@H](O)[C@@H]1O,"CD-1 mouse, plasma","oral, 10 mg/kg",2460 ng/mL
